KCNK3 block – human KCNK3 channel inhibitors, primary screen, CHO cells, FluxOR thallium flux, B-score. Potassium channel subfamily K member 3 (Homo sapiens), O14649. FluxOR fluorescence; active compounds read low. B-score at 10 µM. 340,000 tested, 0.84% active;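 active = B-score under library mean minus 4 SD, starting fluorescence ratio at most library mean plus 5 SD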;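 also: more negative B-score means stronger inhibition of thallium flux through KCNK3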
Target sequence (O14649 whole entry, looked up): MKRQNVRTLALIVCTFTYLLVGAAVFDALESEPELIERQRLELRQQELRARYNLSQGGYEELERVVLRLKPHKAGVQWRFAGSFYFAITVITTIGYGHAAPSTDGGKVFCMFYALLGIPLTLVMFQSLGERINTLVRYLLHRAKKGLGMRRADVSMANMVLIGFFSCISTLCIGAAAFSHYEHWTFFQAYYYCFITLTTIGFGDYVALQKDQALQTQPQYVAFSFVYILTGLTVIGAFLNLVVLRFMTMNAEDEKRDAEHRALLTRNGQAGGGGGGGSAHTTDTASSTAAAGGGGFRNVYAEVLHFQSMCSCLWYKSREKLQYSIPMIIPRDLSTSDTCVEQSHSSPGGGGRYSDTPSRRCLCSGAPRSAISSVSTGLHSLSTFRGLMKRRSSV
Kir21 inh – inhibitors of mouse Kir2.1 inward-rectifier potassium channel. Inward rectifier potassium channel 2 (Mus musculus), P35561. HEK293-Kir2.1, FluxOR thallium flux fluorescence; active compounds read low. B-score at 10 µM. 310,000 tested, 0.85% active;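 active = fluorescence ratio B-score at or below minus 3 SD of library scores, with starting-brightness B-score within 2 SD, cut at about -4.2 in these data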;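 also: channel flux triggered by added potassium and thallium sulfate stimulus; B-score of peak minus minimum fluorescence over baseline after thallium stimulus; more negative B-score means stronger Kir2.1 block with less thallium influx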
KCNQ1 inh – inhibitors of human KCNQ1 channel, primary screen, cell-based, thallium flux, high-throughput | Potassium voltage-gated channel subfamily KQT member 1 (Homo sapiens), P51787 | CHO-K1 KCNQ1, FluxOR thallium flux fluorescence; active compounds read high | B-score at 10 µM | 310,000 tested, 1.3% active;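 active = compounds whose thallium flux B-score, printed positive for inhibition, exceeds three library SD while starting fluorescence stays within three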;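 also: channel opened by potassium depolarization with thallium stimulus after 20 min compound exposure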
KCNK9 inh – KCNK9 potassium channel inhibitors, primary screen, HEK293 cells, thallium flux; B-score at 10 µM; FluxOR thallium flux fluorescence; active compounds read low; 310,000 tested, 1.2% active; AID 488922, 2010; Potassium channel subfamily K member 9 (Homo sapiens), Q9NPC2;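 active = ratio B-score over 3 SD below the library mean, with starting fluorescence within 5 SD of its mean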;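 also: negative B-score means less thallium flux so channel inhibition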
KCNQ1 act – potentiators or activators of KCNQ1 channel, primary screen, cell-based, thallium flux, high-throughput; CHO-K1 KCNQ1, thallium flux FluxOR fluorescence; active compounds read high; B-score at 10 µM; 310,000 tested, 0.35% active; AID 2648, 2010;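 active = fluorescence ratio B-score, a plate-corrected score, at least three library SD, with initial intensity B-score within 5 SD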
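Medium – assay buffer, equal DMSO in all wells · Material – CHO-K1 cell line with stable KCNQ1 potassium channel expression · Signal – kinetic FluxOR thallium fluorescence, 10-s 1-Hz baseline, 110-s post-stimulus read · Compound – single concentration per compound, DMSO matched to controls · Schedule – 37 °C overnight plating, 90-min dark dye load, 20-min compound pretreatment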
hERG rescue – hERG rescue from dofetilide block, primary screen, cell-based, CHO-hERG, FluxOR thallium flux, dofetilide IC70 | Voltage-gated inwardly rectifying potassium channel KCNH2 (Homo sapiens), Q12809 | dofetilide IC70 present | activation (rescue from dofetilide block), less the hit threshold, % at 10 µM | 310,000 tested, 0.51% active | AID 1511, 2009;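 active = activation above the mean of controls blocked by dofetilide plus 5 SD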;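 also: thallium influx through hERG after potassium depolarization seen as dye fluorescence rise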
KCNK9 block conf – KCNK9 potassium channel inhibitors, confirmation, HEK293 cells, thallium flux, duplicate; shares compounds with KCNK9 inh; FluxOR thallium flux fluorescence; inhibition, % at 10 µM; 4,900 tested, 43% active; AID 492992, 2010;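 active = thallium signal inhibited by more than 5 SD of the compound-free buffer control wells, on both duplicate plates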;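 also: 0% = assay buffer control wells without compound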
Kir2-1 spec – mouse Kir2.1 channel inhibition, confirmation, selectivity assay for KCNK9 modulator project, cell-based, HEK293, thallium flux; shares compounds with KCNK9 inh; Kir2.1 cells, FluxOR thallium flux fluorescence; inhibition, % at 10 µM; 4,900 tested, 4% active;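 active = thallium signal drop more than 5 SD beyond the mean of the no-compound control wells, seen in both duplicate plates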;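 also: signal is fluorescence rise after thallium addition divided by baseline fluorescence; plate controls were assay buffer only for no effect and full block by chlorpromazine control for full effect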
HEK293 Tl ctr – thallium flux in non-induced HEK293 cells, confirmation, counter-screen for KCNK9 inhibitor project, cell-based, second counter screen, non-induced KCNK9-HEK293; shares compounds with KCNK9 inh; FluxOR thallium flux; inhibition, % at 10 µM; 4,900 tested, 40% active; AID 492997, 2010;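 active = thallium signal drop beyond 5 SD of the untreated control mean, on both duplicate plates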;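 also: plate controls were buffer only IC0 wells for no effect and SID17386958 at its maximal inhibitory level for full effect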
* marks the source's active call; other numbers are inactive results; i = inactive; . = no result shown. A selection: hits, their analogues and other compounds. The true share with any hit is near 3.7%.

SMILES | KCNK3 block | Kir21 inh | KCNQ1 inh | KCNK9 inh | KCNQ1 act | hERG rescue | KCNK9 block conf | Kir2-1 spec | HEK293 Tl ctr
COC(=O)CNC(c1ccccc1)c1cc(Br)ccc1NC(=O)OCc1ccccc1 (stereo not drawn) | i | -1.5 | i | -18* | i | -5 | 74%* | i | 64%*
Cc1cccc(N2CCN(C(=O)Cc3ccc(Br)cc3)CC2)c1C | i | -0.57 | i | i | i | -17 | i | i | 26%*
COc1cc(OC)c(OC)cc1CN1CCN(c2ccccc2OC)CC1 | i | 0.02 | i | i | i | -8 | . | . | .
COc1cc(-c2nnc(SCC(=O)NC3CCCC3)n2C)cc(OC)c1O | i | -1.3 | i | i | i | -12 | . | . | .
Cc1cc(C)c(NC(=O)CCCn2c(=O)oc3ccccc32)c(C)c1 | i | . | . | . | . | . | . | . | .
Cc1nn(-c2ccccc2)c(N)c1N=Nc1ccccc1 | i | 1.1 | i | -11* | i | -12 | 29%* | i | 28%*
CC(=O)c1ccc(OCCCCCCCOc2ccc(C(C)=O)cc2)cc1 | i | 0.75 | i | -8.8* | i | 0 | i | i | i
COCCn1c(CN2CCN(C(=O)c3ccco3)CC2)nc2c1c(=O)n(C)c(=O)n2C | i | 0.54 | i | i | i | -6 | . | . | .
CCOC(=O)c1c(NC(=O)CSc2nnc(-c3ccc(OC)cc3)o2)sc2c1CCC2 | i | 0.14 | i | i | i | -12 | i | i | i
Cc1onc(-c2ccccc2Cl)c1C(=O)N1CCCCC1C (stereo not drawn) | i | -1.2 | i | i | i | -4 | . | . | .
CC(=O)Nc1ccc(Nc2cc(C)c3ccccc3n2)cc1 | i | -1.1 | i | i | i | -4 | . | . | .
C=C1CCN([C@H](C(=O)OCc2cccc(C)c2)C(C)C)S(=O)(=O)c2ccccc21 | i | -1.2 | i | -9* | i | -12 | 46%* | i | i
CCOc1ccccc1OCCN1CCC(Cc2ccccc2)CC1 | i | -2.9 | i | i | i | -12 | i | i | i
CCN(Cc1ccc(Cl)s1)C(=O)c1cccc(OCc2c(C)noc2C)c1 | i | . | . | . | . | . | . | . | .
COC(=O)c1ccc(OC)c(CN2CCCN(Cc3cc(C)ccc3C)S2(=O)=O)c1 | i | -0.59 | i | -17* | i | -5 | 62%* | i | 28%*
CC(OC(=O)C1CC1)C(=O)Nc1cccc(S(=O)(=O)N2CCOCC2)c1 (stereo not drawn) | i | . | . | . | . | . | . | . | .
Cc1oc(CC(C)C)cc1C(=O)Nc1cccc2ccccc12 | i | 0.92 | i | -9.5* | i | -4 | i | i | 40%*
COc1ccc(-c2n(CC(=O)OC3CC(C)CCC3C(C)C)c3ccccc3[n+]2C)cc1 (stereo not drawn) | i | -13* | 11* | -17* | i | -31 | 73%* | 80%* | i
Cc1cc(O)ccc1Nc1nc(-c2sc(N)nc2C)cs1 | i | -1.7 | i | i | i | -16 | . | . | .
Cn1c(=O)[nH]c(=O)c2c1[nH]c(=S)n2CCCc1ccccc1 | i | -0.07 | i | i | i | -2 | i | i | 28%*
COc1ccc(-c2cc3c(=O)n(CC(=O)NCc4ccc(F)cc4)ncn3n2)cc1 | i | -1.4 | i | i | i | -4 | . | . | .
CN(C)c1ccc(-c2c(-c3ccc4c(c3)OCO4)noc2-c2ccsc2)cn1 | i | -1.4 | i | -8.7* | i | -19 | 50%* | i | 47%*
CCC(=O)N1c2ccc(S(=O)(=O)NC3CCCCC3)cc2CC1C (stereo not drawn) | i | -0.58 | i | i | i | -2 | . | . | .
COc1cc(C)ccc1OCC(=O)Nc1ccccc1N1CCOCC1 | i | . | . | . | . | . | . | . | .
CC(CCc1ccccc1)NC(=O)COC(=O)C1CCC(C(C)(C)C)CC1 (stereo not drawn) | i | -1.4 | i | i | i | -10 | i | i | i
SMILES | KCNK3 block | Kir21 inh | KCNQ1 inh | KCNK9 inh | KCNQ1 act | hERG rescue | KCNK9 block conf | Kir2-1 spec | HEK293 Tl ctr
Cc1ccccc1C(=O)NC1CC2CCCC(C1)N2C(=O)Nc1ccccc1 (stereo not drawn) | i | 1.1 | i | i | i | -5 | . | . | .
CC12CCC(C(=O)NCCc3ccccc3)(OC1=O)C2(C)C (stereo not drawn) | i | 1.9 | i | i | i | -2 | i | i | i
OC(COc1ccc(Cl)cc1)CN1CCN(c2cccc(Cl)c2)CC1 (stereo not drawn) | i | -0.39 | i | i | i | -20 | i | i | i
Cc1ccc(C23CC4CC(CC(CC(=O)N5CCOCC5)(C4)C2)C3)cc1 | i | -0.7 | i | i | i | -16 | i | i | i
CCOC(=O)C1CCN(Cc2cc(=O)oc3cc(C)c(Cl)cc23)CC1 | i | 0.43 | i | i | i | -3 | i | i | i
C/C=C(\C)C(=O)OC1c2c(ccc3ccc(=O)oc23)OC(C)(C)C1OC(C)=O (stereo not drawn) | i | -1.2 | i | i | i | -10 | . | . | .
CN(C)C(C(=O)Nc1cc(Cl)cc(Cl)c1)c1ccccc1 (stereo not drawn) | i | -2.5 | i | -10* | i | -23 | 44%* | i | 30%*
COc1cccc(Oc2ccc(N/C=C/C(=O)C(C)(C)C)cc2)c1 | i | -0.51 | i | i | i | -9 | . | . | .
Cc1cccc2sc(NNC(=O)c3cc(=O)c4ccccc4o3)nc12 | i | 0.01 | i | i | i | -16 | i | i | i
